Where two headings read alike, the source gives them in different places.
Legend:
[1] = test system: RVFV (rRVFVΔNSs::Katushka); experiment: microbe, parasite or virus in culture; assay type: cell-based, Rift Valley fever virus
in vitro [2] = conditions: human
CHIKV-2SG-NanoLuc [3] = experiment: microbe, parasite or virus in culture; assay type: cell-based, Chikungunya virus
RRV-2SG-NanoLuc [4] = experiment: microbe, parasite or virus in culture; assay type: cell-based, Ross River virus
RRV-2SG-NanoLuc [5] = experiment: microbe, parasite or virus in culture; assay type: cell-based, Ross River virus; remark: listed apart in the source
CHIKV-2SG-NanoLuc [6] = experiment: microbe, parasite or virus in culture; assay type: cell-based, Chikungunya virus; remark: listed apart in the source
in vitro [7] = conditions: human; remark: listed apart in the source
ZIKV FB-GWUH-2016 strain [8] = experiment: ZIKV titer from compound-treated RPE cells, plaque assay on Vero-E6 cells; assay type: cell-based, Zika virus; conditions: for antiviral activity in repeat experiments: repeated CTG, CTxG and virus titration; for EC50: Zika virus, read-out: EC50 other
In short: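 Medium for ZIKV infection: DMEM-F12 with 2% FBS, 2 mM L-glutamine, 0.25% sodium bicarbonate and 50 U/ml PenStrep, applied after 24 h growth of ~4 × 10^4 RPE cells/well. Test compound added in seven three-fold dilutions from 30 μM; infection at MOI 1. Media harvested at cytopathic effect (typically 24–72 hpi), serially diluted in PBS, plaque-titrated on Vero-E6 (PFU/ml). EC50 from variable-slope non-linear regression or Hill fit.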

ZIKV FB-GWUH-2016 strain [9] = experiment: Viability and death of ZIKV-infected RPE cells; assay type: cell-based, Zika virus; conditions: for SI (minimal selectivity index, CC50/EC50): ZIKV, RPE cells; for EC50: Zika virus, RPE
HIV-1 = HIV-1 infection of TZM-bl cells, firefly luciferase under HIV-1 LTR promoter; assay type: cell-based, Human immunodeficiency virus 1; conditions: for SI (minimal selectivity index, CC50/EC50) / primary screen hit against HIV-1 / validation of anti-HIV-1 hit: HIV-1, TZM-bl cells; for validation of anti-HIV-1 hit: validation experiment; for EC50: Human immunodeficiency virus 1, TZM-bl, read-out: EC50 other
in vitro [10] = conditions: human; remark: listed apart in the source
EV1 [11] = experiment: microbe, parasite or virus in culture; assay type: cell-based, Echovirus 1
EV1 [12] = experiment: microbe, parasite or virus in culture; assay type: cell-based, Echovirus 1; remark: listed apart in the source
[13] = Rift Valley fever virus, A549, read-out: EC50 other

Nc1ncn([C@@H]2O[C@H](CO)[C@@H](O)[C@H]2O)c(=O)n1 [Azacitidine]
SI (minimal selectivity index, CC50/EC50) [1]: >9 | screen hit against RVFV [1]: identified | EC50 [1, 13]: 11.4 µM | CC50 (in vitro [2]): > 100 µM

CN[C@H](CC(C)C)C(=O)N[C@H]1C(=O)N[C@@H](CC(N)=O)C(=O)N[C@H]2C(=O)N[C@H]3C(=O)N[C@H](C(=O)N[C@H](C(=O)O)c4cc(O)cc(O)c4-c4cc3ccc4O)[C@H](O[C@H]3C[C@](C)(N)[C@@H](O)[C@H](C)O3)c3ccc(c(Cl)c3)Oc3cc2cc(c3O[C@@H]2O[C@H](CO)[C@@H](O)[C@H](O)[C@H]2O[C@H]2C[C@](C)(NCc3ccc(-c4ccc(Cl)cc4)cc3)[C@@H](O)[C@H](C)O2)Oc2ccc(cc2Cl)[C@H]1O [Oritavancin]
screen hit against RVFV [1]: identified | EC50 [1, 13]: 4.49 µM | CC50 (in vitro [2]): 75.8 µM

COc1c(C)c2c(c(O)c1C/C=C(\C)CCC(=O)O)C(=O)OC2 [Mycophenolic acid]
SI (minimal selectivity index, CC50/EC50) (CHIKV-2SG-NanoLuc [3]; CHIKV, RPE cells): >333 | EC50 (CHIKV-2SG-NanoLuc [3]; Chikungunya virus, RPE, read-out: EC50 CTxG): 0.08 µM | antiviral activity in repeat experiments (RRV-2SG-NanoLuc [4]): confirmed antiviral activity | EC50 (RRV-2SG-NanoLuc [4]; Ross River virus, RPE, read-out: EC50 other): 0.86 µM | SI (minimal selectivity index, CC50/EC50) (RRV-2SG-NanoLuc [5]): >9 | EC50 (RRV-2SG-NanoLuc [5]; Ross River virus, RPE, read-out: EC50 CTG): 3.19 µM | antiviral activity in repeat experiments (CHIKV-2SG-NanoLuc [6]): confirmed antiviral activity | EC50 (CHIKV-2SG-NanoLuc [6]; Chikungunya virus, RPE, read-out: EC50 other): 0.09 µM | CC50 (in vitro [7]; CC50 CTG): > 30 µM | CC50 (in vitro [7]; CC50 CTxG): > 30 µM

Nc1ncnc2c([C@@H]3N[C@H](CO)[C@@H](O)[C@H]3O)c[nH]c12 [BCX4430]
antiviral activity in repeat experiments (ZIKV FB-GWUH-2016 strain [8]; ZIKV, RPE cells): confirmed antiviral activity | EC50 (ZIKV FB-GWUH-2016 strain [8]): 13.1 µM | SI (minimal selectivity index, CC50/EC50) (ZIKV FB-GWUH-2016 strain [9]): >2 | EC50 (ZIKV FB-GWUH-2016 strain [9]; read-out: EC50 CTG): 18.5 µM | EC50 (ZIKV FB-GWUH-2016 strain [9]; read-out: EC50 CTxG): 2.96 µM | CC50 (in vitro [7]; CC50 CTG): > 30 µM | CC50 (in vitro [7]; CC50 CTxG): > 30 µM

CO[C@H]1C[C@@H]2CC[C@@H](C)[C@@](O)(O2)C(=O)C(=O)N2CCCC[C@H]2C(=O)O[C@H]([C@H](C)C[C@@H]2CC[C@@H](O)[C@H](OC)C2)CC(=O)[C@H](C)/C=C(\C)[C@@H](O)[C@@H](OC)C(=O)[C@H](C)C[C@H](C)/C=C/C=C/C=C/1C [Rapamycin]
SI (minimal selectivity index, CC50/EC50) (HIV-1): >1 | primary screen hit against HIV-1 (HIV-1): anti-HIV-1 agents | validation of anti-HIV-1 hit (HIV-1): confirmed | EC50 (HIV-1): 18.9 µM | CC50 (in vitro [10]): > 30 µM

Bortezamib
CC50 (A549 cells): > 100 µM | screen hit against RVFV [1]: identified | EC50 ([1]; read-out: EC50 other): < 0.39 µM

CC[C@@]1(O)C(=O)OCc2c1cc1n(c2=O)Cc2cc3c(CN(C)C)c(O)ccc3nc2-1 [topotecan]
screen hit against RVFV [1]: identified

Cc1cccc(C)c1OCC(=O)N[C@@H](Cc1ccccc1)[C@@H](O)C[C@H](Cc1ccccc1)NC(=O)[C@H](C(C)C)N1CCCNC1=O [Lopinavir]
antiviral activity in repeat experiments (ZIKV FB-GWUH-2016 strain [8]; ZIKV, RPE cells): confirmed antiviral activity | EC50 (ZIKV FB-GWUH-2016 strain [8]): 24.1 µM | SI (minimal selectivity index, CC50/EC50) (ZIKV FB-GWUH-2016 strain [9]): >1 | EC50 (ZIKV FB-GWUH-2016 strain [9]; read-out: EC50 CTG): 12 µM | CC50 (in vitro [7]; CC50 CTG): > 30 µM | CC50 (in vitro [7]; CC50 CTxG): > 30 µM

CCCCOc1cc(C(=O)NCCN(CC)CC)c2ccccc2n1 [Dibucaine]
SI (minimal selectivity index, CC50/EC50) (EV1 [11]): >15 | EC50 (EV1 [11]; Enterovirus B, RPE, read-out: EC50 CTxG): 2.05 µM | CC50 (in vitro [7]; CC50 CTG): > 30 µM | CC50 (in vitro [7]; CC50 CTxG): > 30 µM | antiviral activity in repeat experiments (EV1 [12]): confirmed antiviral activity | EC50 (EV1 [12]; Enterovirus B, read-out: EC50 other): 0.96 µM

O=C1[C@H](CC[C@H](O)c2ccc(F)cc2)[C@@H](c2ccc(O)cc2)N1c1ccc(F)cc1 [Ezetimibe]
production of infectious virus particles (ZIKV FB-GWUH-2016 strain [8]; ZIKV, RPE cells): lowered production of infectious virus particles | antiviral activity in repeat experiments (ZIKV FB-GWUH-2016 strain [8]; ZIKV, RPE cells): confirmed antiviral activity | screen hit against RVFV [1]: identified | SI (minimal selectivity index, CC50/EC50) (HIV-1): >2 | primary screen hit against HIV-1 (HIV-1): anti-HIV-1 agents | validation of anti-HIV-1 hit (HIV-1): confirmed | EC50 (HIV-1): 13.2 µM | SI (minimal selectivity index, CC50/EC50) (ZIKV FB-GWUH-2016 strain [9]): >333 | EC50 (ZIKV FB-GWUH-2016 strain [9]; read-out: EC50 CTxG): 0.09 µM | CC50 (in vitro [7]; CC50 CTG): > 30 µM | CC50 (in vitro [7]; CC50 CTxG): > 30 µM | CC50 (in vitro [10]): > 30 µM | cytotoxicity (RPE cells): without detectable cytotoxicity

From paper PMC7113852 (Antiviral Research, 2018)
